In the library only some 1.6% were active in any assay of this set; here they are far more common.
GALR2 ag: GALR2 receptor agonists, primary screen, cell-based; hit rate 0.48% among 140,000; activation, % (no concentration beside the values); Galanin receptor type 2 (Homo sapiens), O43603; AID 803, 2007; GALR2-expressing cells, agonist activation read-out; in the data active = activation above about 5%, passing the limit was not always enough;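 also: 0% = vehicle buffer wells and 100% = reference agonist at full effect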
GALR2 antag: GALR2 antagonists in receptor-expressing cells, primary screen. Galanin receptor type 2 (Homo sapiens), O43603. antagonist mode. inhibition, % at 4 µM. hit rate 0.39% among 140,000. AID 828, 2007; in the data active = inhibition above about 27%;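 also: cells stimulated with galanin 1-16 at roughly its EC80; 0% = agonist challenge control and 100% = basal control without agonist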
S1P2 ag: S1P2 receptor agonists, primary screen, cell-based. Sphingosine 1-phosphate receptor 2 (Homo sapiens), O95136. S1P2-expressing cell line, agonist reporter read-out. activation, % at 4.5 µM. hit rate 0.46% among 97,000; in the data active = activation above about 16%;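 also: 0% = vehicle low control and 100% = maximal reference agonist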
Target sequence (O95136 whole entry, looked up): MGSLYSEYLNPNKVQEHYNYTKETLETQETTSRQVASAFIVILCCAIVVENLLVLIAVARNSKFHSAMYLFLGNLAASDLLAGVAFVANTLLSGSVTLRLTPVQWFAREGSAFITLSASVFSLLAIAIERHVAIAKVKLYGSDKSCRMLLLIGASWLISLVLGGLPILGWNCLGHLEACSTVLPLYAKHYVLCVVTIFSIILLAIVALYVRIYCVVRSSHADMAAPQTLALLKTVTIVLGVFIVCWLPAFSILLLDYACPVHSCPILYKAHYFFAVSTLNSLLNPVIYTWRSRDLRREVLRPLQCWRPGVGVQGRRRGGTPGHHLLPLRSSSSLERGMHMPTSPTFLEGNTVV
S1P2 blocker: human S1P2 receptor antagonists, primary screen, cell-based | Sphingosine 1-phosphate receptor 2 (Homo sapiens), O95136 | cell-based S1P2 antagonist assay, inhibition at 5 uM | inhibition, % at 5 µM | hit rate 0.21% among 97,000 | AID 736, 2007; in the data active = inhibition above about 45%;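 also: CRE beta-lactamase reporter cells expressing human S1P2 stimulated with S1P; 0% = agonist at EC80 alone and 100% = agonist plus reference antagonist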
HIV Rev-RRE inh: HIV-1 Rev-RRE binding inhibitors, primary screen, biochemical, FRET, protein-RNA interaction; Rev peptide-RRE RNA binding; P05866; hit rate 0.79% among 97,000; inhibition, % at 8 µM; AID 704, 2007;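 active = inhibition above the screen-wide mean plus 3 SD, cut at about 35% in these data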;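 also: 0% = median DMSO wells and 100% = median Neomycin B control wells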
Target sequence (P05866 whole entry, looked up): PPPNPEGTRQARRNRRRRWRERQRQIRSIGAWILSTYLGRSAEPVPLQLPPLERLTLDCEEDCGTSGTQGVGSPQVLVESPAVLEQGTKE
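assay system = Cy5-tagged RRE RNA duplex with fluorescein-tagged Rev peptide | incubation = 5 + 15 min at 25 °C | also added = labelled Rev peptide | measure = % inhibition of FRET ratio versus controls | benchmarks = DMSO wells as 0% and neomycin B wells as 100% inhibition | measured by = FRET fluorescence readout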
* marks the source's active call; other numbers are inactive results; . = no result shown; [ ] = dose if it differs, or a comment.

SMILES	GALR2 ag	GALR2 antag	S1P2 ag	S1P2 blocker	HIV Rev-RRE inh
CSc1nsc(/C=C/Nc2ccc(Cl)cc2)c1C#N	0.7	3.3	-0.2	26.9	42.2*
O=C(N/N=C/c1ccc2c(c1)OCO2)C(O)c1ccccc1 (stereo unspecified)	-0.8	-43.9	.	.	.
Cc1ccc(CN(Cc2ccco2)S(=O)(=O)c2ccc(S(=O)(=O)NCC3CCCO3)cc2)cc1 (stereo unspecified)	-0.9	5.1	.	.	.
CCc1cc[n+](-c2nc([O-])sc2C=O)cc1	0.4	-13.3	-5.2	11.6	45.8*
Oc1ccc(N=C/C=C/c2cccc(Br)c2)cc1-c1nc2ccccc2s1	-1.9	13.1	.	.	.
Cc1cccc(-n2c(N)c(-c3nc4ccccc4n3C)c3nc4ccccc4nc32)c1	0.4	10.6	.	.	.
O=C(NCc1cccnc1)C(=O)NCC1OCCN1S(=O)(=O)c1ccc(F)cc1 (stereo unspecified)	-1.6	8.8	.	.	.
Oc1c(C=NCc2ccc(F)cc2)[nH]c2ccc(Br)c(Cl)c12	0.4	11.4	-3.2	7.0	99.0*[fluorescence artefact?]
Cc1ccc(NC(=O)OCCN2CCN(Cc3ccccc3)CCC2=O)cc1	-2.4	-6.0	.	.	.
COC(=O)c1cc(NC(=O)c2cccc(C(F)(F)F)c2)c(=O)oc1C/C=N/OCc1cccc(Cl)c1Cl	-1.9	-10.6	-5.7	-8.9	38.9*
[O-][N+]1=c2ccc(Nc3ccccc3)cc2=NC12CCCCC2	-2.8	11.9	-10.7	47.7*	-4.1
Cc1cc(C(=O)CN2C(=O)c3ccccc3C2=O)c(C)n1Cc1cccs1	-0.6	-6.5	26.9*	-2.6	7.2
CC(CCc1ccccc1)NC(=O)COC(=O)C1CCC(C(C)(C)C)CC1 (stereo unspecified)	-0.9	2.3	.	.	.
C/C=C/C=N/NC(=O)CN(c1ccc(Br)cc1)S(=O)(=O)c1ccccc1	-1.5	5.2	.	.	.
Cc1cccc(N2C(=O)c3cccc4c(N(C)CCO)ccc(c34)C2=O)c1	-2.0	17.2	-9.2	14.6	128.7*[fluorescence artefact?]
CCN(CC)S(=O)(=O)c1ccc(N/N=C/c2ccc(OC)c(OC)c2OC)nc1	-0.7	0.7	.	.	.
O=P(COc1ccccc1)(c1ccccc1)c1ccccc1	-1.3	2.6	-3.5	-2.6	0.7
Cc1cc(C)c(S(=O)(=O)Nc2ccc(O)cc2)cc1C	-0.5	-1.1	65.2*	-6.6	1.3
O=C(O)/C=C/c1nc(-c2ccccc2)n2ccccc12	-0.8	-6.6	.	.	.
Cc1nc2nc(-c3ccc(Cl)cc3)cn2nc1C	2.1	-6.2	1.7	0.7	12.0
COc1ccc(S(=O)(=O)Nc2ccc(O)c(Sc3ncn[nH]3)c2)cc1	-0.6	3.3	0.5	-23.9	4.3
N#Cc1c(N)n(CCCN2CCOCC2)c2nc3ccccc3nc12	3.9	1.1	0.5	12.8	11.3
CCCS(=O)(=O)c1nnnn1-c1cccc(OC)c1	-1.4	84.4*	.	.	.
CCn1cc(C(=O)Nc2ccc(OC)c(OC)c2)c2cc(OC)c(OC)cc2c1=O	-0.3	-8.2	22.1*	-33.9	14.9
c1cc(-c2nnc(-c3ccncc3)o2)ccn1	-1.6	-2.4	-4.1	-11.0	-0.1
SMILES	GALR2 ag	GALR2 antag	S1P2 ag	S1P2 blocker	HIV Rev-RRE inh
COP(=O)(OC)C(Nc1ccc(C)cc1)c1ccc([N+](=O)[O-])cc1 (stereo unspecified)	-0.9	-2.6	.	.	.
CCOC(=O)C1=C(CSc2nc3c(cc2C#N)CN(C)CC3)OC(N)=C(C#N)C1c1ccccc1 (stereo unspecified)	-2.7	-0.3	-5.8	-2.8	57.4*
N=c1c(-c2nc3ccccc3[nH]2)cc(C(=O)c2cccs2)nn1-c1ccc(Cl)cc1	-1.6	3.1	30.4*	-28.9	14.3
CCN(CC)c1ccc2cc(C(C)=O)c(=O)oc2c1	2.7	4.7	0.7	16.8	126.1*[fluorescence artefact?]
Cc1cc(C)c2c(N)c(C(=O)Nc3nccs3)sc2n1	-1.0	14.0	0.3	-2.5	-0.8
CCOC(=O)C(=Cc1ccc(F)cc1)C(=O)OCC	0.4	16.8	-4.7	39.0	-2.5
CCCC1=NN2C(=N)/C(=C\c3cc(C)n(-c4cccc(C)c4)c3C)C(=O)N=C2S1	-2.3	-0.3	.	.	.
COC(=O)C1=C(CSc2nc3c(cc2C#N)CN(C)CC3)OC(N)=C(C#N)C1c1ccccc1F (stereo unspecified)	-0.8	-2.0	-4.0	4.0	53.6*
COc1ccc(Cn2c(N)c(C#N)c3nc4ccccc4nc32)cc1OC	2.6	-9.3	21.0*	-85.1	24.6
COC(=O)c1ccc(C(=O)OC)c(NC(=O)CN(C)Cc2ccccc2)c1	0.2	-9.9	.	.	.
Cn1c(=N)c(S(=O)(=O)c2ccc(F)cc2)cc2c(=O)n3ccccc3nc21	0.7	-11.3	2.0	-17.8	8.0
CON/C=C(\C=Nc1ccc(Cl)cc1)c1ncc(C(F)(F)F)cc1Cl	-1.9	-2.1	-4.7	47.0*	14.2
Cc1ccc(C2NC(=S)NC3=C2C(=O)CC(C)(C)C3)cc1 (stereo unspecified)	0.0	-6.1	.	.	.
CCc1nccn1S(=O)(=O)c1cc(C)c(OC)cc1C	-2.6	-2.6	16.4*	-5.8	4.2
Cc1ccc(CNc2ccc3c(c2)OCO3)cc1	-2.7	-15.6	-7.1	5.4	74.6*
Cc1ccccc1-n1c(SCc2c(C)noc2C)nnc1-c1ccncc1	-2.6	-13.0	-3.4	12.3	7.4
COc1ccc(-n2nc(C(=O)Nc3ccc4c(c3)OCO4)c3ccccc3c2=O)c(OC)c1	-1.6	4.7	.	.	.
CCOC(=O)C(NC(=O)NCc1ccc(OC)cc1)(OCC)C(F)(F)F (stereo unspecified)	-1.5	11.2	.	.	.
COc1ccc([N+](=O)[O-])cc1NC(=O)C(C)Sc1nc(C)c(C)c(C)n1 (stereo unspecified)	0.3	-0.5	.	.	.
Clc1ccc2oc(-c3cccnc3NCc3ccccc3)nc2c1	3.0	-12.9	25.0*	-18.4	13.3
COc1cc(-c2nn3c(Cc4ccccc4)nnc3s2)cc(OC)c1OC	0.9	-31.1	20.8*	-52.7	5.5
CC1CCN(C(=O)CCc2ccc(Oc3cc([N+](=O)[O-])cc([N+](=O)[O-])c3)cc2)CC1	-1.3	-9.5	.	.	.
COc1ccc2c(c1)C(SCC(=O)NCCc1ccc(Cl)cc1)CC(C)(C)O2 (stereo unspecified)	-0.1	1.2	.	.	.
CCOC(=O)Cc1csc(NC(=O)c2ccc(Cl)nc2)n1	1.6	-1.0	-4.2	5.8	41.0*
O=c1[nH]c2cc3c(cc2cc1C(c1nnnn1C1CCCCC1)N1CCSCC1)OCCO3 (stereo unspecified)	-1.5	3.9	-2.2	2.2	51.2*
COc1cc(-c2nc3n(n2)C(c2cccc(OC)c2OC)C2=C(CCCC2=O)N3)cc(OC)c1OC (stereo unspecified)	-0.2	-3.0	27.1*	-37.7	-3.4
COc1ccc(C(=O)c2ccc(N(C)C)cc2)c(OC)c1	-1.5	-0.4	-2.4	4.5	1.2
COc1ccc(OCCNc2cc(N3CCCCC3)ccc2[N+](=O)[O-])cc1	-3.0	1.6	-1.4	-33.3	8.3

From PubChem BioAssay
